# Paper PMC8521395 (Journal of Antimicrobial Chemotherapy, 2021)
# Legend:
# Format in all cases: cell-based, Escherichia coli
# WT E. coli cells = assay: Macromolecular synthesis; settings: nalidixic acid 40 mg/L (10×MIC), AB medium without casamino acids, single experiment
# E. coli = assay: MIC of chloramphenicol and nalidixic acid in AB medium; settings: printed as the concentration equal to 10×MIC
# [1] = system: WT carrying pCC:nrdAByfaE; assay: Time-kill assay, WT carrying pCC:nrdAByfaE; settings: 50 μM HU, 5 h, MHB-I
# NrdA protein = assay: Western-blot analysis of NrdA protein level; settings: 8 μM PNA-peptide, 3 h, AB medium, WT cells, band intensity relative to WT
# MG1655 = assay: MIC determination by broth microdilution; settings: MG1655, non-cation-adjusted Mueller-Hinton broth (MHB-I), low-binding plastic, 37°C, 18 h, turbidity OD595
# Strain SMR14350 = assay: In vivo double-stranded DNA break visualization; settings: ciprofloxacin 0.0125 mg/L, 4 h, AB medium, mean±SD of three determinations
# In short: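 E. coli Gam-GFP reporter strain SMR14350 grown exponentially at 37°C in AB minimal medium (10 mg/L thiamine, 0.2% glucose, 0.5% casamino acids), diluted to OD450 0.05. PNA-peptide test compound (8 μM) or ciprofloxacin (0.0125 mg/L) added with anhydrotetracycline (10 mg/L) to induce Gam-GFP, for 4 h. Foci scored by fluorescence microscopy in three independent experiments (2553–3860 cells per condition).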
compound,measurement,setting,value
CCn1cc(C(=O)O)c(=O)c2ccc(C)nc21 [nalidixic acid],DNA synthesis (DNA replication),WT E. coli cells,faster cessation of DNA replication
same,10×MIC,E. coli,40 µg/mL
"NC(=O)NO [HU, hydroxyurea]","reduction in cfu/mL, HU alone",[1],< 1 log
H-(KFF)3K-eg1-ATTGAT TGC G -NH2 [PNA5866],decrease of cellular NrdA protein level,NrdA protein,did not inhibit NrdA protein levels
same,MIC,MG1655,16 µM
O=C(O)c1cn(C2CC2)c2cc(N3CCNCC3)c(F)cc2c1=O [ciprofloxacin],percentage of cells with Gam-GFP foci,Strain SMR14350,51.9 ± 6.9%
O=C(N[C@H](CO)[C@H](O)c1ccc([N+](=O)[O-])cc1)C(Cl)Cl [chloramphenicol],10×MIC,E. coli,80 µg/mL
